Results published in ChEMBL document CHEMBL1135890, “Structure-activity relationships of 2'-fluoro-2',3'-unsaturated D-nucleosides as anti-HIV-1 agents” (J Med Chem, 2002).

Tests used:
[1] = substrate: Nc1ncnc2c1ncn2C1OC(CO)C=C1O; experiment: (§1) Michaelis constant was determined against mammalian Adenosine deaminase
Summary of the method: (§2)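 Calf intestinal mucosa adenosine deaminase (EC 3.5.4.4), 0.15–0.24 unit depending on substrate. Substrate 15–200 μM in phosphate buffer pH 7.4 at 25 °C. Deamination followed by UV absorbance at 265 nm. Each reaction medium was checked by TLC or UV to confirm the deaminated substrate was the sole product.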

[2] = substrate: Nc1ncnc2c1ncn2[C@@H]1O[C@H](CO)C=C1F; experiment: as §1; summary of the method: as §2
[3] = substrate: Nc1ncnc2c1ncn2[C@@H]1O[C@H](CO)[C@@H](O)[C@H]1O; experiment: as §1; summary of the method: as §2

B1: Adenosine deaminase (Homo sapiens), P00813 (protein)
chain: MAQTPAFDKPKVELHVHLDGSIKPETILYYGRRRGIALPANTAEGLLNVIGMDKPLTLPDFLAKFDYYMPAIAGCREAIKRIAYEFVEMKAKEGVVYVEVRYSPHLLANSKVEPIPWNQAEGDLTPDEVVALVGQGLQEGERDFGVKARSILCCMRHQPNWSPKVVELCKKYQQQTVVAIDLAGDETIPGSSLLPGHVQAYQEAVKSGIHRTVHAGEVGSAEVVKEAVDILKTERLGHGYHTLEDQALYNRLRQENMHFEICPWSSYLTGAWKPDTEHAVIRLKNDQANYSLNTDDPLIFKSTLDTDYQMTKRDMGFTEEEFKRLNINAAKSSFLPEDEKRELLDLLYKAYGMPPSASAGQNL
Protein B1 has a Km [1] of 30 µM, a Km [2] of 23 µM and a Km [3] of 5 µM.
